The results in this text go back to ChEMBL document CHEMBL4406847, “Tryptoline-based benzothiazoles re-sensitize MRSA to β-lactam antibiotics” (Bioorg Med Chem, 2019).

≈ marks a conversion by molar mass, not a printed value.

The test system of data set [1] is Staphylococcus aureus. Kind of data set: Ratio of MIC for antibacterial activity against methicillin resistant Staphylococcus aureus ATCC BAA-44 to MEC for potentiation of cefazolin induced antibacterial activity against methicillin resistant Staphylococcus aureus ATCC BAA-44. The format is functional. The gist of the method:
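Compound MIC alone (CLSI broth microdilution) divided by its MRC with cefazolin at the 8 μg/mL breakpoint, both against MRSA BAA-44; each confirmed in triplicate.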

Data set [2] relates to Staphylococcus aureus. The experiment in a line: Potentiation of cefazolin induced antibacterial activity against methicillin resistant Staphylococcus aureus ATCC BAA-44 assessed as minimum resensitizing concentration after 18 hrs by broth microdilution method. The data set is classed as functional. Conditions: ATCC BAA-44, 18 h, read-out: MEC. In short, it runs like this:
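Compound titrated in the presence of cefazolin at its CLSI breakpoint (8 μg/mL); MRC is the compound concentration at which no overnight growth occurs, in μg/mL; confirmed in triplicate.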
(In broth dilution the organism is exposed to a series of concentrations in liquid medium.)

The test system of data set [3] is Staphylococcus aureus. Kind of data set: Antibacterial activity against methicillin resistant Staphylococcus aureus ATCC BAA-44 after 18 hrs by broth microdilution method. The data set is classed as functional. Conditions: ATCC BAA-44, 18 h. The gist of the method:
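Compound alone, MIC by standard CLSI broth microdilution; lowest concentration with no growth, reported in μg/mL; confirmed in triplicate.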

The test system of another data set is HeLa. Kind of data set: Cytotoxicity against human HeLa cells assessed as cell growth inhibition measured after 24 hrs by Celltiter Glo luminescent assay. The format is cell-based. The note with it: hela, 24 h. In general terms: ATP-based viability assays read luminescence as a measure of living cells.

With `Cc1ccc2nc(N3CCc4c([nH]c5ccc(Cl)cc45)C3)sc2c1`, the Ratio in the data set with Staphylococcus aureus [1] is recorded as 0. Also, the minimal effective concentration with Staphylococcus aureus [2] was above 64 µg/mL.
What is called MIC is the lowest concentration found to suppress growth. A high value points to a need for much substance. As to `Clc1ccc2nc(N3CCc4c([nH]c5cccc(Cl)c45)C3)sc2c1`, the MIC with Staphylococcus aureus [3] was above 16 µg/mL. For the same compound, the minimal effective concentration in the data set with Staphylococcus aureus [2] was determined as 16 µg/mL.
As a reminder, the GI50 is the concentration giving 50% growth inhibition. Consider `NCCNCC1CN(c2nc3ccc(Cl)cc3s2)Cc2[nH]c3ccc(Cl)cc3c21` (racemic), for which, in the data set on HeLa, the concentration for 50% growth inhibition (GI50) was determined as 2.4 µg/mL (≈ 5.38 µM). Besides, in the data set with Staphylococcus aureus [2], the minimal effective concentration amounted to 2 µg/mL.
On to `COCOCC1CN(c2nc3ccc(Cl)cc3s2)Cc2[nH]c3ccc(Cl)cc3c21` (racemic), for which the GI50 in the data set with HeLa is 7 µg/mL (≈ 15.6 µM). Also, in the data set on Staphylococcus aureus [2], the minimal effective concentration turned out to be 2 µg/mL.
Turning to `FC(F)(F)c1cnc2nc(N3CCc4c([nH]c5ccc(Cl)cc45)C3)sc2c1`, the minimal effective concentration in the data set with Staphylococcus aureus [2] is above 64 µg/mL.
Turning to `Cl.NCCSCC1CN(c2nc3ccc(Cl)cc3s2)Cc2[nH]c3ccc(Cl)cc3c21` (racemic), in the data set with HeLa, the GI50 worked out at 3.8 µg/mL. In addition, the minimal effective concentration in the data set on Staphylococcus aureus [2] came to 1 µg/mL.
As to `Clc1ccc2sc(N3CCc4c([nH]c5ccc(Cl)cc45)C3)nc2c1`, the Ratio with Staphylococcus aureus [1] turned out to be 0. Also, the minimal effective concentration in the data set with Staphylococcus aureus [2] was above 64 µg/mL.
On to `Nc1ccc2nc(N3CCc4c([nH]c5ccc(Cl)cc45)C3)sc2c1`, for which, in the data set with Staphylococcus aureus [2], the minimal effective concentration is above 64 µg/mL.
For `NCC1CN(c2nc3ccc(Cl)cc3s2)Cc2[nH]c3ccc(Cl)cc3c21` (racemic), the GI50 in the data set on HeLa was found to be 1.5 µg/mL (≈ 3.72 µM). For the same compound, the minimal effective concentration in the data set with Staphylococcus aureus [2] came to 1 µg/mL.
As for `Cn1c(N2CCc3c([nH]c4ccc(Cl)cc34)C2)nc2ccc(C(F)(F)F)cc21`, the minimal effective concentration in the data set on Staphylococcus aureus [2] was above 64 µg/mL.
Regarding `CN(C)CC1CN(c2nc3ccc(Cl)cc3s2)Cc2[nH]c3ccc(Cl)cc3c21` (racemic), in the data set on Staphylococcus aureus [3], the MIC turned out to be 2 µg/mL (≈ 4.64 µM). Further, the GI50 in the data set on HeLa was found to be 5.2 µg/mL (≈ 12.1 µM). In addition, the minimal effective concentration in the data set on Staphylococcus aureus [2] was determined as 1 µg/mL.
Regarding `CCOC(=O)C1c2[nH]c3ccc(Cl)cc3c2CCN1c1nc2ccc(Cl)cc2s1` (stereo not drawn), the minimal effective concentration with Staphylococcus aureus [2] was above 64 µg/mL.
In the case of `Clc1ccc2[nH]c3c(c2c1)CCN(c1nc2c(Cl)c(Cl)c(Cl)cc2s1)C3`, 2 µg/mL (≈ 4.51 µM) was the least that counted as inhibitory in the data set on Staphylococcus aureus [3] (MIC). For the same compound, in the data set with HeLa, the 50% growth inhibitory concentration (GI50) stood at 11.7 µg/mL (≈ 26.4 µM). In the data set on Staphylococcus aureus [2], the minimal effective concentration is 1 µg/mL.
`Clc1cc(Cl)c2nc(N3CCc4c([nH]c5ccc(Cl)cc45)C3)sc2c1` had a minimal inhibitory concentration (MIC) with Staphylococcus aureus [3] of 2 µg/mL (≈ 4.89 µM). For the same compound, the GI50 in the data set on HeLa is 16.1 µg/mL (≈ 39.4 µM). The minimal effective concentration in the data set on Staphylococcus aureus [2] was determined as 1 µg/mL.
Consider `Cl.Nc1cc(C(F)(F)F)c2nc(N3CCc4c([nH]c5ccc(Cl)cc45)C3)sc2c1`, for which the MIC in the data set on Staphylococcus aureus [3] came to 16 µg/mL. In addition, the GI50 with HeLa was 32 µg/mL. For the same compound, the minimal effective concentration with Staphylococcus aureus [2] is 2 µg/mL.
In the case of `COc1cc(Cl)c2nc(N3CCc4c([nH]c5ccc(Cl)cc45)C3)sc2c1`, the minimal effective concentration in the data set on Staphylococcus aureus [2] is above 32 µg/mL.
`Clc1ccc2[nH]c3c(c2c1)CCN(c1nc2ccc(Br)cc2s1)C3` yielded a minimum inhibitory concentration (MIC) against Staphylococcus aureus [3] above 64 µg/mL. Also, the GI50 in the data set with HeLa came out at 5.1 µg/mL (≈ 12.2 µM). For the same compound, the minimal effective concentration with Staphylococcus aureus [2] was 2 µg/mL.
As to `Clc1ccc2nc(N3CCc4c([nH]c5ccc(Br)cc45)C3)sc2c1`, the minimum inhibitory concentration (MIC) with Staphylococcus aureus [3] was 4 µg/mL (≈ 9.55 µM). Also, the minimal effective concentration with Staphylococcus aureus [2] came to 1 µg/mL.
Take `FC(F)(F)c1cc(Br)cc2sc(N3CCc4c([nH]c5ccc(Cl)cc45)C3)nc12`: the MIC against Staphylococcus aureus [3] is 4 µg/mL (≈ 8.22 µM). Besides, the GI50 in the data set with HeLa was determined as 5.9 µg/mL (≈ 12.1 µM). Moreover, the minimal effective concentration in the data set with Staphylococcus aureus [2] is 0.5 µg/mL.
As for `Clc1ccc2[nH]c3c(c2c1)CCN(c1nc2ccccc2o1)C3`, the Ratio in the data set on Staphylococcus aureus [1] was determined as 0. The minimal effective concentration with Staphylococcus aureus [2] is above 64 µg/mL.
Regarding `FC(F)(F)c1ccc2nc(N3CCc4c([nH]c5ccc(Cl)cc45)C3)sc2c1`, the MIC in the data set with Staphylococcus aureus [3] was above 64 µg/mL. The 50% growth inhibitory concentration (GI50) in the data set on HeLa turned out to be 4.6 µg/mL (≈ 11.3 µM). Besides, the minimal effective concentration in the data set on Staphylococcus aureus [2] amounted to 0.5 µg/mL.
The corresponding values for `C[N+](C)(C)CC1CN(c2nc3ccc(Cl)cc3s2)Cc2[nH]c3ccc(Cl)cc3c21.[I-]` (racemic) are 8 µg/mL, 18 µg/mL and 4 µg/mL.
The matching figures for `N=CNCC1CN(c2nc3ccc(Cl)cc3s2)Cc2[nH]c3ccc(Cl)cc3c21` (racemic): 4 µg/mL (≈ 9.29 µM), 3.8 µg/mL (≈ 8.83 µM) and 2 µg/mL.
As to `FC(F)(F)c1ccc2nc(N3CCc4c([nH]c5ccc(Cl)cc45)C3)oc2c1`, the Ratio in the data set on Staphylococcus aureus [1] is 0. Also, in the data set with Staphylococcus aureus [2], the minimal effective concentration was above 64 µg/mL.
With `Clc1ccc2[nH]c3c(c2c1)CCN(c1nc2cccc(Cl)c2s1)C3`, inhibition of growth against Staphylococcus aureus [3] (MIC) required 4 µg/mL (≈ 10.7 µM). Also, the GI50 with HeLa was determined as 6.7 µg/mL (≈ 17.9 µM). In addition, in the data set with Staphylococcus aureus [2], the minimal effective concentration worked out at 1 µg/mL.
Consider `COc1ccc2[nH]c3c(c2c1)CCN(c1nc2ccc(Cl)cc2s1)C3`, for which the minimal effective concentration with Staphylococcus aureus [2] was above 64 µg/mL.
On the same count and under the same terms, in the case of `CCOC(=O)c1ccc2nc(N3CCc4c([nH]c5ccc(Cl)cc45)C3)sc2c1` it was above 64 µg/mL.
Turning to `Cl.NCC(=O)Nc1cc(Cl)c2nc(N3CCc4c([nH]c5ccc(Cl)cc45)C3)sc2c1`, the concentration for 50% growth inhibition (GI50) in the data set with HeLa stood at 14.8 µg/mL. For the same compound, the minimal effective concentration in the data set with Staphylococcus aureus [2] was found to be 2 µg/mL.
For the compound `OCC1CN(c2nc3ccc(Cl)cc3s2)Cc2[nH]c3ccc(Cl)cc3c21` (racemic), the 50% growth inhibitory concentration (GI50) with HeLa stood at 10.8 µg/mL (≈ 26.7 µM). Further, the minimal effective concentration in the data set on Staphylococcus aureus [2] was 2 µg/mL.
Turning to `Clc1ccc2nc(N3CCc4c([nH]c5ccc(Cl)cc45)C3)oc2c1`, the Ratio in the data set with Staphylococcus aureus [1] was 0. Further, the minimal effective concentration with Staphylococcus aureus [2] was above 64 µg/mL.
As for `Clc1ccc2[nH]c3c(c2c1)CCN(c1nc2ncccc2s1)C3`, in the data set with Staphylococcus aureus [2], the minimal effective concentration is above 64 µg/mL.
As for `FC(F)(F)Oc1ccc(NC(=S)N2CCc3c([nH]c4ccc(Cl)cc34)C2)cc1`, the Ratio with Staphylococcus aureus [1] came to 2. The minimal effective concentration in the data set with Staphylococcus aureus [2] was 1 µg/mL.
`Clc1ccc2nc(N3CCc4c([nH]c5c(Cl)cccc45)C3)sc2c1` displayed an MIC in the data set on Staphylococcus aureus [3] above 16 µg/mL. Moreover, the minimal effective concentration with Staphylococcus aureus [2] came out at 16 µg/mL.
For the compound `Clc1ccc2c3c([nH]c2c1)CN(c1nc2ccc(Cl)cc2s1)CC3`, the minimal effective concentration in the data set on Staphylococcus aureus [2] was above 64 µg/mL.
On to `Oc1cc(Cl)c2nc(N3CCc4c([nH]c5ccc(Cl)cc45)C3)sc2c1`, for which the MIC against Staphylococcus aureus [3] is above 32 µg/mL. In the data set with HeLa, the GI50 is 5.5 µg/mL (≈ 14.1 µM). In the data set on Staphylococcus aureus [2], the minimal effective concentration is 8 µg/mL.
`Cn1c(N2CCc3c([nH]c4ccc(Cl)cc34)C2)nc2ccccc21`: the minimal effective concentration in the data set on Staphylococcus aureus [2] was above 64 µg/mL.
In the case of `Cl.NCCNc1cc(C(F)(F)F)c2nc(N3CCc4c([nH]c5ccc(Cl)cc45)C3)sc2c1`, the 50% growth inhibitory concentration (GI50) with HeLa was found to be 7.4 µg/mL. The minimal effective concentration with Staphylococcus aureus [2] is 1 µg/mL.
As to `Cn1c(N2CCc3c([nH]c4ccc(Cl)cc34)C2)nc2ccc(Cl)cc21`, the minimal effective concentration in the data set with Staphylococcus aureus [2] was above 64 µg/mL.
Take `Clc1ccc2[nH]c3c(c2c1)CCN(c1nc2c(Cl)cc(Br)cc2s1)C3`: in the data set on Staphylococcus aureus [3], the MIC is above 32 µg/mL. In the data set on HeLa, the concentration for 50% growth inhibition (GI50) came out at 22 µg/mL (≈ 48.5 µM). Besides, the minimal effective concentration in the data set with Staphylococcus aureus [2] came out at 8 µg/mL.
For the compound `Clc1ccc2[nH]c3c(c2c1)CCN(c1nc2ccccc2s1)C3`, the Ratio in the data set with Staphylococcus aureus [1] stood at 0. Also, the minimal effective concentration in the data set on Staphylococcus aureus [2] is above 64 µg/mL.
Turning to `NCCOc1cc(Cl)c2nc(N3CCc4c([nH]c5ccc(Cl)cc45)C3)sc2c1`, the minimum inhibitory concentration (MIC) in the data set on Staphylococcus aureus [3] was found to be 8 µg/mL (≈ 18.5 µM). Further, in the data set with Staphylococcus aureus [2], the minimal effective concentration is 4 µg/mL.
Consider `Fc1ccc2[nH]c3c(c2c1)CCN(c1nc2ccc(Cl)cc2s1)C3`, for which the minimal effective concentration with Staphylococcus aureus [2] is above 64 µg/mL.
Take `CNc1cc(C(F)(F)F)c2nc(N3CCc4c([nH]c5ccc(Cl)cc45)C3)sc2c1`: the minimum inhibitory concentration (MIC) in the data set with Staphylococcus aureus [3] was above 32 µg/mL. The GI50 with HeLa was 15.4 µg/mL (≈ 35.2 µM). In the data set on Staphylococcus aureus [2], the minimal effective concentration worked out at 2 µg/mL.
Regarding `CCn1c2c(c3cc(Cl)ccc31)CCN(c1nc3ccc(Cl)cc3s1)C2`, the minimal effective concentration in the data set on Staphylococcus aureus [2] is above 64 µg/mL.
